SR-BI DiI inh – blocks mouse SR-BI lipid uptake from DiI-HDL; 320,000 compounds, 0.96% hits; inhibition, % at 12.5 µM; AID 488896; ldlA[mSR-BI] CHO cells, DiI-HDL uptake fluorescence, 3 h;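 active = mean replicate inhibition of at least 70% and a set share of replicates each scoring 70 or more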;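 note: 0% = median of neutral control wells and 100% = median of positive control wells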
Target sequence (Q61009 whole entry, looked up): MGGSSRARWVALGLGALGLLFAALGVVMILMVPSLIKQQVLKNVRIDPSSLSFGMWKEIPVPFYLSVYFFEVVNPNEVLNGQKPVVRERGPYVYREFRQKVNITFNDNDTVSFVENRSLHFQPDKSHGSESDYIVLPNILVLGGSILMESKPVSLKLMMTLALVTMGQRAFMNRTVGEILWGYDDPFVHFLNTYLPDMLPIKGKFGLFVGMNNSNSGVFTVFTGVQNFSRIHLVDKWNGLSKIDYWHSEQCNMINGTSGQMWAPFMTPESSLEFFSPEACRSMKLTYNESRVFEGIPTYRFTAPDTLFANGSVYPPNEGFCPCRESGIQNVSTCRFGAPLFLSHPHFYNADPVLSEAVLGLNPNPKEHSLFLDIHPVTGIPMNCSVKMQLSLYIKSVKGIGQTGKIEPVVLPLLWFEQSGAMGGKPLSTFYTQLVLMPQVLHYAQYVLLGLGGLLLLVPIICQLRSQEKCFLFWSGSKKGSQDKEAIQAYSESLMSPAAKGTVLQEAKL
miR-122 sensor – miR-122 inhibition in Huh7 cells. Huh7 miR-122 Renilla luciferase sensor, 48 h; neutral wells = 0, positive control = 100. activation (reporter increase), % at 12.5 µM. 340,000 compounds, 0.3% hits. AID 602342;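 active = mean replicate activation score at least 90 and every replicate individually at or above 90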;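 note: higher luciferase means less miR-122 activity so hits act as miR-122 inhibitors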
CAL PDZ FP-1 – blocks peptide binding to the human CAL PDZ domain. inhibition, % at 24.9 µM. purified CAL PDZ, TMR-peptide fluorescence polarization, 1 h. 300,000 compounds, 0.92% hits. AID 602252. Q9HD26;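 active = mean inhibition of at least 30% with at least half of replicates also reaching 30%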;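 note: 0% = DMSO neutral control and 100% = excess unlabeled competitor peptide PRC23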
SR-BI uptake up – enhances SR-BI lipid uptake from DiI-HDL; CHO ldlA[mSR-BI] cells, DiI-HDL uptake fluorescence, 3 h; 100 = double the neutral-control signal; activation, % at 12.5 µM; 320,000 compounds, 0.096% hits; AID 504775;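 active = mean replicate activation of at least 60% and every replicate at or above 60%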;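 note: 0% = median plate neutral-control signal and 100% = twice that signal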
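Assay system: CHO ldlA[mSR-BI] cells, LDL receptor-null, SR-BI overexpressing; medium: Ham's F12 with 0.5% BSA, HEPES 25 mM, pH 7.4; also added: DiI-HDL 10 µg/mL; timing: 3 h uptake period with compound, 37 °C; signal: DiI fluorescence, bottom read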
CAL PDZ FP-2 – inhibitors of human CAL PDZ peptide binding | purified CAL PDZ, TMR-peptide fluorescence polarization, 1 h | inhibition, % at 20 µM | 330,000 compounds, 0.02% hits | AID 504414;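 active = highest replicate inhibition of at least 40%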;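 note: plate controls were DMSO neutral control wells for no effect and unlabeled competitor peptide control wells for full effect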
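Control set: unlabelled peptide and DMSO controls / Material: purified CerCALP PDZ construct / Timing: 1 h incubation at room temperature before polarization reading / Doses: 20 µM, one dose / Detection: fluorescence polarization (mP)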
ARNT TACC3 PPI – disrupts binding between human ARNT and TACC3; AlphaScreen His-ARNT PAS-B/GST-TACC3 binding, luminescence; TACC3 fragment carries E629A point mutation; 390,000 compounds, 0.66% hits; AID 623870; inhibition, % at 9.99 µM;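 active = mean inhibition of replicates at least 50% and at least half of replicates each reaching 50%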;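 note: 0% = complete ARNT plus TACC3 wells and 100% = ARNT alone without TACC3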
ARNT Alpha ctr – counter-screen for ARNT/TACC3 inhibitors: AlphaScreen artifacts; shares compounds with ARNT TACC3 PPI; His-ARNT PASB-GST AlphaScreen artifact counter-screen, luminescence; AC50, µM (series often up to 68 µM), without a hit: top-dose activity change, negative = signal decrease; 1,200 compounds, 50% hits;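 active = every separate test run was called active for a drop in luminescence, with AC50 within twice the top valid dose, actives reach about 71 µM in these data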
The depositor's hits bear a star; ? = inconclusive; . = no result given; + = active, no number; [ ] = another dose, or the depositor's remark. The list is not random: actives were taken first. Their share in the collection is about 2.1%.

SMILES | SR-BI DiI inh | miR-122 sensor | CAL PDZ FP-1 | SR-BI uptake up | CAL PDZ FP-2 | ARNT TACC3 PPI | ARNT Alpha ctr
c1ccc(-c2nnc(-c3ccccn3)nc2NCCN2CCOCC2)cc1 | . | . | . | . | . | . | 0.83µM*
CN(C)C(=O)c1cccc(-c2ccc3c(c2)[C@@H]2[C@@H](CCN2C(=O)c2cccnc2)[C@@H](CO)N3)c1 | . | -1[16.7 µM] | . | . | . | 65* | -10%[42 µM]
CCOCc1nnc(NC(C)=O)s1 | -1 | 1 | -2 | 1 | -1 | . | .
Cc1ccc(-n2c(SCC(N)=O)nnc2-c2ccccn2)cc1 | -1 | 2 | -1 | 1 | . | 55* | -21%
O=C(Nc1cc(C(F)(F)F)ccc1Cl)c1ccc(NC(=O)C(F)(F)F)cc1 | 53 | . | -4 | -53 | -2 | -25 | .
CCNC(=O)C[C@@H]1CC[C@@H]2[C@H](COC[C@@H](O)CN2C(=O)Nc2ccc(C(F)(F)F)cc2)O1 | . | 2[16.7 µM] | . | . | . | -5 | .
Cc1ccc(S(=O)(=O)NC(=O)c2cc(C)n(CCCn3ccnc3)c2C)cc1 | -2 | . | -2 | 2 | -1 | 53* | -3%
C[C@@H]1CCCCO[C@H](CN(C)S(=O)(=O)c2ccccc2)[C@@H](C)CN([C@H](C)CO)C(=O)c2cc(NC(=O)CCC(F)(F)F)ccc2O1 | . | 2[16.7 µM] | . | . | . | -2 | .
O=C(CN1C(=O)NC2(CCCCCC2)C1=O)N1CCN(c2ccc(F)cc2)CC1 | 32 | 3 | -2 | -32 | 0 | 5 | .
Nc1nnc2c(n1)CCCC2 | -19 | -1 | 3 | 19 | 0 | 55* | -10%
CC1=NN(c2ccccc2C)C(=O)C1 | -8 | -6 | -2 | 8 | -2 | + | -3%
Cc1ccccc1NC(=O)CSc1ccc(-c2ccccn2)nn1 | 37 | . | -1 | -37 | -3 | 61* | 35µM*
CNC(=O)C1=C[C@H](c2csc3ccccc23)C[C@H](OCc2ccc(CO)cc2)O1 | . | . | . | . | . | 6 | .
CO[C@H]1CN(C)C(=O)c2ccc(NC(C)=O)cc2OC[C@@H](C)N(Cc2ccccc2C(=O)O)C[C@@H]1C | . | -4[16.7 µM] | . | . | . | -3 | .
O=S(=O)(N[C@@H]1CC[C@@H](CCn2cc(-c3ccccn3)nn2)O[C@H]1CO)c1cccc(F)c1 | . | . | . | . | . | 91* | 60µM*
Cc1cc(C)c(S(=O)(=O)NCCOc2ccccc2)c(C)c1-n1cnnn1 | 17 | -8 | -3 | -17 | -2 | 0 | .
CCC(=O)N[C@@H]1C=C[C@@H](CC(=O)NCCN2CCCCC2)O[C@@H]1CO | . | . | . | . | . | -11 | .
COCCOC(=O)N1C(=O)[C@@]2(c3cc(C#CCCO)ccc31)[C@H](c1ccccc1OCCO)N1[C@H](c3ccccc3)[C@H](c3ccccc3)OC(=O)[C@H]1[C@@H]2C(=O)N1CCN(c2ncccn2)CC1 | . | . | . | . | . | 16 | .
O=C(O)c1cc2c(cn1)[nH]c1ccccc12 | -14 | 5 | -7 | 14 | . | 75* | 9.7µM*
Clc1ccc(SCc2cc(N3CCOCC3)nc(-c3ccccn3)n2)cc1 | 14 | . | 3 | -14 | -1 | 60* | -14%
C[C@@H]1CN([C@@H](C)CO)C(=O)Cc2cc(NC(=O)Nc3ccc(C(F)(F)F)cc3)ccc2O[C@@H]1CN(C)C(=O)Nc1ccc(F)cc1 | . | 1[16.7 µM] | . | . | . | 17 | .
O=C(CSc1n[nH]c(=O)[nH]c1=O)N/N=C/c1ccccc1O | 11 | . | -3 | -11 | -1 | 52* | -27%
O=C(NCC1CC1)c1cc(-c2ccccc2)on1 | . | . | . | . | . | . | 1%[38 µM]
O=C(N/N=C\c1cn(-c2ccccc2)nc1-c1ccccc1)c1ccc2c(c1)OCO2 | 50 | -1 | -2 | -50 | -2 | 0 | .
CN1CCN(C2CCN(Cc3ccc(O)c4ncccc34)CC2)CC1 | -27 | . | 0 | 27 | -1 | 65* | 14µM*
SMILES | SR-BI DiI inh | miR-122 sensor | CAL PDZ FP-1 | SR-BI uptake up | CAL PDZ FP-2 | ARNT TACC3 PPI | ARNT Alpha ctr
CC(C)NC(=O)N(C)C[C@H]1OCCCC[C@H](C)Oc2ccc(NC(=O)Nc3ccccc3)cc2C(=O)N([C@H](C)CO)C[C@@H]1C | . | 1[16.7 µM] | . | . | . | 108* | -7%[42 µM]
COCC(=O)Nc1ccc2c(c1)OC[C@@H](C)N(C(=O)c1ccccn1)C[C@@H](C)[C@H](OC)CN(C)C2=O | . | -2[16.7 µM] | . | . | . | . | .
O=C(NN=Cc1c(O)ccc2ccccc12)c1ccncc1 | 97* | 9 | -6 | -97 | -2 | 56* | 49µM*
COc1ccc(-c2oc(=O)c3cc(OC)c(OC)cc3c2/C=C/c2ccc(OC(C)=O)cc2)cc1 | 58 | 2 | -6 | -58 | -3 | -4 | .
COc1ccc(S(=O)(=O)Nc2ccc(S(=O)(=O)Nc3ccc(F)cc3)cc2)cc1C | -24 | ? | -3 | 24 | -1 | -3 | .
CCC(=O)NC(c1ccc(C)cc1)c1cc([N+](=O)[O-])c2cccnc2c1O (stereo not drawn) | -6 | -12 | -6 | 6 | 0 | 58* | 11µM*
CCOC(=O)c1cc2cc3ccccc3cc2[nH]1 | 23 | 3 | 4 | -20 | 1 | -13 | .
O=S(=O)(c1ccccc1F)N1CCCCN2[C@H](CO)[C@@H](c3ccc(-c4ccccc4)cc3)[C@@H]2C1 | . | -6[16.7 µM] | . | . | . | 0 | .
COc1cc(/C=N/NC(=O)CSc2n[nH]c(=O)[nH]c2=O)cc(OC)c1O | -15 | 4 | 3 | 15 | -3 | 57* | -37%
Cc1cc(=O)[nH]c(-n2ncc(C#N)c2N)n1 | -8 | . | -4 | 8 | 1 | 56* | -13%
CC1OC(CC(=O)O)CC2=C1C(=O)c1c(O)cccc1C2=O (stereo not drawn) | -12 | -10 | -5 | 12 | 1 | 33* | -17%
Cc1cccc(S(=O)(=O)N2CCCCN3[C@@H](CO)[C@H](c4ccc(C#CC5CC5)cc4)[C@@H]3C2)c1 | . | 4[16.7 µM] | . | . | . | 29 | .
Cc1nnc(-c2ccccc2)c(=O)n1/N=C/c1c(O)ccc2ccccc12 | 120* | 13 | -1 | -120 | 0 | 62* | 64µM*
C[C@@H]1CCCCO[C@H](CN(C)C(=O)Nc2ccc(F)cc2)[C@H](C)CN([C@@H](C)CO)C(=O)c2cc(NC(=O)Nc3cccc4ccccc34)ccc2O1 | . | 10[16.7 µM] | . | . | . | -5 | .
O=C(O)c1ccc(C2CCCCC2)cn1 | 4 | -2 | -1 | . | -1 | 63* | -22%
O=S(=O)(N[C@H]1CC[C@@H](CCn2cc(-c3ccccn3)nn2)O[C@@H]1CO)c1cccc(Cl)c1 | . | -1[16.7 µM] | . | . | . | 95* | 48µM*
Cc1ccc(S(=O)(=O)N2C[C@H](O)COC[C@H]3O[C@H](CC(=O)NCC4CCCCC4)CC[C@@H]32)cc1 | . | -2[16.7 µM] | . | . | . | 24 | .
C/C=C/c1ccc([C@H]2[C@@H](CO)N(Cc3ccccn3)[C@@H]2CNC(C)=O)cc1 | . | 30[16.7 µM] | . | . | . | 30* | -11%[42 µM]
C[C@H](CO)N1C[C@H](C)[C@H](CN(C)Cc2ccccc2)Oc2cc(C3=CCCC3)ccc2S1(=O)=O | . | -8[16.7 µM] | . | . | . | 12 | .
COc1ccc(NC(=O)N(C)C[C@@H]2Oc3ncc(C#CCN(C)C)cc3C(=O)N([C@H](C)CO)C[C@H]2C)cc1 | . | 3[16.7 µM] | . | . | . | -17 | .

High-throughput results: PubChem, Broad Institute
